In brackets after ≈: the same amount, converted by molar mass. Activity calls are given as the source filed them. The rule behind the calls is not given here.
Tests used:
[1] = tested on: Human immunodeficiency virus 1; test: Antiviral activity against HIV1 3B in human MT4 cells assessed as protection against virus-induced cytopathogenicity by MTT assay; format: functional, organism-based; design: Activity: concentration or dose not given beside the values; details: for IC50: Human immunodeficiency virus 1, 3B, MT4
Procedure, shortened: (§1)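 MT-4 cells at 6 × 10⁵ cells/ml infected with HIV-1 IIIB or HIV-2 ROD at 100–300 CCID50; compounds in serial five-fold dilutions, triplicate mock- and virus-infected wells. MTT viability read at 540 and 690 nm after 5 days, median OD of three wells; EC50 = 50% protection from viral cytopathic effect.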

[2] = tested on: Human immunodeficiency virus 2; test: Antiviral activity against HIV2 ROD in human MT4 cells assessed as protection against virus-induced cytopathogenicity by MTT assay; format: functional, organism-based; design: Activity: concentration or dose not given beside the values; details: for IC50: Human immunodeficiency virus 2, ROD, MT4; procedure, shortened: as §1
[3] = Cytotoxicity against human MT4 cells by MTT assay; format: cell-based
Procedure, shortened: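 Mock-infected MT-4 cells (6 × 10⁵ cells/ml) with serial five-fold compound dilutions in triplicate; MTT reduction read at 540 and 690 nm after 5 days, median OD of three wells; CC50 = concentration reducing OD540 of mock-infected control by 50%.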

[4] = Cytotoxicity against human HeLa cells; format: cell-based
Procedure, shortened: (§2)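 Uninfected cell cultures exposed to test compounds alongside antiviral assays; minimum cytotoxic concentration (MCC) = concentration causing a microscopically detectable alteration of cell morphology.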

[5] = tested on: Vesicular stomatitis virus; test: Antiviral activity against vesicular stomatitis virus in human HeLa cells assessed as inhibition of virus-induced cytopathogenicity; format: functional
Procedure, shortened: (§3)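 Confluent cell monolayers (E6SM, HEL, HeLa or Vero, per line) inoculated with 100 CCID50 virus; 1 h adsorption, residual virus removed, then incubated with compound at 400, 200, 100 … µg/ml. Cytopathicity scored once complete in untreated virus controls; MIC = concentration inhibiting virus-induced cytopathicity.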

Coxsackievirus B4 [6] = test: Antiviral activity against Coxsackie virus B4 in human HeLa cells assessed as inhibition of virus-induced cytopathogenicity; format: functional; details: Enterovirus B; procedure, shortened: as §3
[7] = tested on: Respiratory syncytial virus; test: Antiviral activity against respiratory syncytial virus in human HeLa cells assessed as inhibition of virus-induced cytopathogenicity; format: functional; procedure, shortened: as §3
[8] = Cytotoxicity against human E6SM cells; format: cell-based; details: E6SM cells; procedure, shortened: as §2
[9] = Cytotoxicity against human HEL cells assessed as alteration of cell morphology; format: cell-based; procedure, shortened: as §2
Human alphaherpesvirus 1 [10] = test: Antiviral activity against HSV1 KOS in human E6SM cells assessed as reduction of virus-induced cytopathogenicity; format: functional; details: Human alphaherpesvirus 1, KOS; procedure, shortened: as §3
Human alphaherpesvirus 1 [11] = test: Antiviral activity against HSV1 KOS in human HEL cells assessed as reduction of virus-induced cytopathogenicity; format: functional; details: Human alphaherpesvirus 1, KOS; procedure, shortened: as §3
Human alphaherpesvirus 2 [12] = test: Antiviral activity against HSV2 G in human E6SM cells assessed as reduction of virus-induced cytopathogenicity; format: functional; details: Human alphaherpesvirus 2, G; procedure, shortened: as §3
Human alphaherpesvirus 2 [13] = test: Antiviral activity against HSV2 G in human HEL cells assessed as reduction of virus-induced cytopathogenicity; format: functional; details: Human alphaherpesvirus 2, G; procedure, shortened: as §3
[14] = tested on: Vesicular stomatitis virus; test: Antiviral activity against in Vesicular stomatitis virus in human E6SM cells assessed as reduction of virus-induced cytopathogenicity; format: functional; procedure, shortened: as §3
[15] = tested on: Vesicular stomatitis virus; test: Antiviral activity against in Vesicular stomatitis virus in human HEL cells assessed as reduction of virus-induced cytopathogenicity; format: functional; procedure, shortened: as §3
Human alphaherpesvirus 1 [16] = test: Antiviral activity against thymidine kinase deficient and acyclovir resistant HSV1 KOS in human E6SM cells assessed as reduction of virus-induced cytopathogenicity; format: functional; details: Human alphaherpesvirus 1, KOS; procedure, shortened: as §3
Human alphaherpesvirus 1 [17] = test: Antiviral activity against thymidine kinase deficient and acyclovir resistant HSV1 KOS in human HEL cells assessed as reduction of virus-induced cytopathogenicity; format: functional; details: Human alphaherpesvirus 1, KOS; procedure, shortened: as §3
Vero = test: Cytotoxicity against african green monkey Vero cells; format: cell-based; details: chlorocebus sabaeus; procedure, shortened: as §2
Coxsackievirus B4 [18] = test: Antiviral activity against Coxsackie virus B4 in african green monkey Vero cells assessed as reduction of virus-induced cytopathogenicity; format: functional; details: Enterovirus B; procedure, shortened: as §3
Punta Toro virus = test: Antiviral activity against Punta Toro virus in african green monkey Vero cells assessed as reduction of virus-induced cytopathogenicity; format: functional; procedure, shortened: as §3
Human betaherpesvirus 5 [19] = test: Antiviral activity against human cytomegalovirus AD169 infected HEL cells assessed as reduction in virus plaque formation; format: functional, organism-based; details: Human betaherpesvirus 5, AD169, HEL
Human betaherpesvirus 5 [20] = test: Antiviral activity against human cytomegalovirus Davis infected HEL cells assessed as reduction in virus plaque formation; format: functional, organism-based; details: Human betaherpesvirus 5, Davis
Human alphaherpesvirus 3 [21] = test: Antiviral activity against TK+ VZV OKA infected HEL cells assessed as reduction in virus plaque formation; format: functional, organism-based; details: Human alphaherpesvirus 3, OKA
Human alphaherpesvirus 3 [22] = test: Antiviral activity against TK- VZV 07/1 infected HEL cells assessed as reduction in virus plaque formation; format: functional, organism-based; details: Human alphaherpesvirus 3, 07/1, HEL
[23] = tested on: Mycobacterium tuberculosis; test: Antitubercular activity against Mycobacterium tuberculosis H37Rv at 6.25 ug/ml by MABA assay; format: functional
Human respirovirus 3 = test: Antiviral activity against Parainfluenza 3 virus in african green monkey Vero cells assessed as reduction of virus-induced cytopathogenicity; format: functional; procedure, shortened: as §3
[24] = tested on: Mammalian orthoreovirus 1; test: Antiviral activity against Reo virus 1 in african green monkey Vero cells assessed as reduction of virus-induced cytopathogenicity; format: functional; procedure, shortened: as §3
Sindbis virus = test: Antiviral activity against Sindbis virus in african green monkey Vero cells assessed as reduction of virus-induced cytopathogenicity; format: functional; procedure, shortened: as §3
[25] = Cytotoxicity against human HEL cells assessed as reduction of cell growth; format: cell-based
Procedure, shortened: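 HEL cells; CC50 = compound concentration reducing cell growth by 50%.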

Compound	Activity [1] [%]	IC50 [1] [µg/mL]	Activity [2] [%]	IC50 [2] [µg/mL]	CC50 [3] [µg/mL]	MCC [4] [µg/mL]	MIC [5] [µg/mL]	MIC (Coxsackievirus B4 [6]) [µg/mL]	MIC [7] [µg/mL]	MCC [8] [µg/mL]	MCC [9] [µg/mL]	MIC (Human alphaherpesvirus 1 [10]) [µg/mL]	MIC (Human alphaherpesvirus 1 [11]) [µg/mL]	MIC (Human alphaherpesvirus 2 [12]) [µg/mL]	MIC (Human alphaherpesvirus 2 [13]) [µg/mL]	MIC [14] [µg/mL]	MIC [15] [µg/mL]	MIC (Human alphaherpesvirus 1 [16]) [µg/mL]	MIC (Human alphaherpesvirus 1 [17]) [µg/mL]	Activity (Vero) [µg/mL]	further results
C=CCn1c(COc2ccc(NC(=S)Nc3ccccc3)cc2)n[nH]c1=S	19	> 20.2	22.5	> 20.3	23.2 (≈ 58.4 µM)	80	> 16	> 16	> 16	400	400	> 80	> 80	> 80	> 80	80 (≈ 201 µM)	80 (≈ 201 µM)	> 80	> 80	80	MIC (Coxsackievirus B4 [18]): 16 µg/mL (≈ 40.2 µM); MIC (Punta Toro virus): > 16 µg/mL; EC50 (Human betaherpesvirus 5 [19]): 45 µg/mL (≈ 113 µM); EC50 (Human betaherpesvirus 5 [20]): 45 µg/mL (≈ 113 µM); EC50 (Human alphaherpesvirus 3 [21]): 9.9 µg/mL (≈ 24.9 µM); EC50 (Human alphaherpesvirus 3 [22]): 26.8 µg/mL (≈ 67.4 µM); inhibition at 6.25 µg/mL [23]: 79%; MIC (Human respirovirus 3): > 16 µg/mL; MIC [24]: > 16 µg/mL; MIC (Sindbis virus): > 16 µg/mL; CC50 [25]: 42 µg/mL (≈ 106 µM)
CCNC(=S)Nc1ccc(OCc2n[nH]c(=S)n2C)cc1	1.5	> 107	2	> 125	≥ 107	400	> 80	> 80	> 80	> 400	> 400	> 400	> 400	240 (≈ 742 µM)	240 (≈ 742 µM)	> 400	> 400	240 (≈ 742 µM)	240 (≈ 742 µM)	400	MIC (Coxsackievirus B4 [18]): > 80 µg/mL; MIC (Punta Toro virus): > 80 µg/mL; EC50 (Human betaherpesvirus 5 [19]): > 100 µg/mL; EC50 (Human betaherpesvirus 5 [20]): > 100 µg/mL; EC50 (Human alphaherpesvirus 3 [21]): > 100 µg/mL; EC50 (Human alphaherpesvirus 3 [22]): > 100 µg/mL; Activity [23]: inactive; MIC (Human respirovirus 3): > 80 µg/mL; MIC [24]: > 80 µg/mL; MIC (Sindbis virus): > 80 µg/mL; CC50 [25]: > 50 µg/mL
C=CCn1c(COc2ccc(N)cc2)n[nH]c1=S	3.5	> 125	9	> 125	> 125	> 400	> 400	> 400	> 400	> 400	> 400	> 400	> 400	240 (≈ 915 µM)	240 (≈ 915 µM)	> 400	> 400	> 400	> 400	400	MIC (Coxsackievirus B4 [18]): > 80 µg/mL; MIC (Punta Toro virus): > 80 µg/mL; EC50 (Human betaherpesvirus 5 [19]): > 100 µg/mL; EC50 (Human betaherpesvirus 5 [20]): > 100 µg/mL; EC50 (Human alphaherpesvirus 3 [21]): > 100 µg/mL; EC50 (Human alphaherpesvirus 3 [22]): > 100 µg/mL; Activity [23]: inactive; MIC (Human respirovirus 3): > 80 µg/mL; MIC [24]: > 80 µg/mL; MIC (Sindbis virus): > 80 µg/mL; CC50 [25]: > 50 µg/mL
Cn1c(COc2ccc(NC(=S)Nc3ccccc3)cc2)n[nH]c1=S	3.5	> 98.9	6.5	> 87.8	≥ 87.8	> 400	> 400	> 400	> 400	400	400	> 80	> 80	> 80	> 80	> 80	> 80	> 80	> 80	400	MIC (Coxsackievirus B4 [18]): > 80 µg/mL; MIC (Punta Toro virus): > 80 µg/mL; EC50 (Human betaherpesvirus 5 [19]): 66 µg/mL (≈ 178 µM); EC50 (Human betaherpesvirus 5 [20]): 49 µg/mL (≈ 132 µM); EC50 (Human alphaherpesvirus 3 [21]): 33 µg/mL (≈ 88.8 µM); EC50 (Human alphaherpesvirus 3 [22]): 38 µg/mL (≈ 102 µM); inhibition at 6.25 µg/mL [23]: 70%; MIC (Human respirovirus 3): > 80 µg/mL; MIC [24]: > 80 µg/mL; MIC (Sindbis virus): > 80 µg/mL; CC50 [25]: > 50 µg/mL

Reference: ChEMBL document CHEMBL1149790, “Synthesis of some novel thiourea derivatives obtained from 5-[(4-aminophenoxy)methyl]-4-alkyl/aryl-2,4-dihydro-3H-1,2,4-triazole-3-thiones and evaluation as antiviral/anti-HIV and anti-tuberculosis agents” (Eur J Med Chem, 2008)
